Measured values as given in ChEMBL document CHEMBL4811252, “Identification of novel 1,3-diaryl-1,2,4-triazole-capped histone deacetylase 6 inhibitors with potential anti-gastric cancer activity” (Eur J Med Chem, 2021).
pIC50, pKd: −log10 of the molar value.

What was measured:
[1] = target: T1, Protein deacetylase HDAC6 (Homo sapiens, UniProt Q9UBN7); assay: Inhibition of recombinant full length human HDAC6 expressed in baculovirus infected Sf9 cells using Z-(Ac)-Lys-AMC as substrate incubated for 40 mins by fluorescence based assay
T1 sequence (Q9UBN7 whole entry): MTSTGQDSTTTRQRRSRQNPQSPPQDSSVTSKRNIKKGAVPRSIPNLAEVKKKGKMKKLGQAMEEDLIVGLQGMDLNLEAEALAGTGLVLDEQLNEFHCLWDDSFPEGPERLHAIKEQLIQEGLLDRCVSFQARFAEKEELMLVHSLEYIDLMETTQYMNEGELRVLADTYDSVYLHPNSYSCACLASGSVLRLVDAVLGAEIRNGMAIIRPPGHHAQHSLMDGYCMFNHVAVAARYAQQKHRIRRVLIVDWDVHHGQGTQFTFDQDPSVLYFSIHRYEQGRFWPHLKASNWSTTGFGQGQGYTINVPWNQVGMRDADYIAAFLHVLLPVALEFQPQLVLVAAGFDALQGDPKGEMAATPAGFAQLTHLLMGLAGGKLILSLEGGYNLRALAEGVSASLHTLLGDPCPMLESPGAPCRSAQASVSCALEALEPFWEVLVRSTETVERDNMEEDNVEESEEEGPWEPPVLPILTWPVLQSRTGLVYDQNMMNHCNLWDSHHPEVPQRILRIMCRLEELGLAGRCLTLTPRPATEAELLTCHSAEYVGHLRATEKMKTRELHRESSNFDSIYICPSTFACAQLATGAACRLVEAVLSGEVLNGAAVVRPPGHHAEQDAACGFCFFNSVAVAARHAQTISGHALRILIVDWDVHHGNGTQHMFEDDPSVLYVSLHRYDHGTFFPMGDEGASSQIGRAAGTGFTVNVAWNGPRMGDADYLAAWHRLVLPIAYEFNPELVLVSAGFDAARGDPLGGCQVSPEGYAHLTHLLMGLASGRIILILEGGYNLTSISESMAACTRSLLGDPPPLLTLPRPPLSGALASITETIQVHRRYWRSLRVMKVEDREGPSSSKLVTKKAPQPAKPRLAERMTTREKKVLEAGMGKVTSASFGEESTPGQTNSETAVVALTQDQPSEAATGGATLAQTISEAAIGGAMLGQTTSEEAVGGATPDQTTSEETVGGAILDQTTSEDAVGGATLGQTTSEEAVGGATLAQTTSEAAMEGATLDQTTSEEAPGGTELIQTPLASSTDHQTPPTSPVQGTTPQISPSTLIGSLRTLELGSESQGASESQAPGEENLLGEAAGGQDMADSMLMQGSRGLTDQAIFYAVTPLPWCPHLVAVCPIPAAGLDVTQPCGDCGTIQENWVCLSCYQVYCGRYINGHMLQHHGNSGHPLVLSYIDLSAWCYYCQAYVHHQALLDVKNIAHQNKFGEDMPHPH

MGC-803 [2] = assay: Antiproliferative activity against human MGC803 cells incubated for 72 hrs by MTT assay; assay type: functional, cell-based; details: MGC-803, 72 h
Histone deacetylase 2 = Histone deacetylase 2 (Homo sapiens, UniProt Q92769); assay: Inhibition of HDAC2 (unknown origin)
Histone deacetylase 3 = Histone deacetylase 3 (Homo sapiens, UniProt O15379); assay: Inhibition of HDAC3 (unknown origin)
Histone deacetylase 8 = target: T2, Histone deacetylase 8 (Homo sapiens, UniProt Q9BY41); assay: Inhibition of HDAC8 (unknown origin)
T2 sequence (Q9BY41 whole entry): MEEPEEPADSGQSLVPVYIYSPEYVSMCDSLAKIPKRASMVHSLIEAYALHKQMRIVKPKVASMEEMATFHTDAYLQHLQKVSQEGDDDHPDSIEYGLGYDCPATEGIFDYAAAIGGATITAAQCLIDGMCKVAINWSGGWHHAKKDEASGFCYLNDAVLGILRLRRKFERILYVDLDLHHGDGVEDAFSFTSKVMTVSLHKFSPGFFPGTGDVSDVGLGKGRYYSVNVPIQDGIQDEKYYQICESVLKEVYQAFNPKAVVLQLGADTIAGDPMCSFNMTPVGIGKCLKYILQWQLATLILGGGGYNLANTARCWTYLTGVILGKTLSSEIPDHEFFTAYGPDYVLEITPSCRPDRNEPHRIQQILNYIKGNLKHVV

[3] = target: T1, Protein deacetylase HDAC6; assay: Binding affinity to recombinant human HDAC6 by BLI assay
[4] = target: T3, Protein deacetylase HDAC6 (Homo sapiens) (UniProt Q9UBN7); assay: Inhibition of HDAC6 in human MGC803 cells assessed as accumulation of acetylated alpha-tubulin level after 48 hrs by Western blotting analysis; assay type: cell-based; details: MGC-803, dose 2-8 µM
T3 sequence (whole entry): T1 sequence (Q9UBN7 whole entry)
In short: (§1)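 MGC803 cells treated for 48 h, then lysed (0.1% SDS, 150 mM NaCl, 25 mM Tris-HCl, 1% deoxycholate, 1% NP-40, 1% PMSF). Protein quantified by BCA and resolved on 8–10% SDS-PAGE onto PVDF. Blocked in 5% milk, primary antibodies overnight at 4 °C, HRP secondary, ECL. GAPDH, total α-tubulin and H3 as references. Mean ± SD of three experiments.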

MGC-803 [5] = assay: Induction of apoptosis in human MGC803 cells assessed as early apoptotic cells at 4 uM measured after 48 hrs by Annexin-V FITC/PI staining based flow cytometry (reference value: 0.19%); assay type: functional
MGC-803 [6] = assay: Induction of apoptosis in human MGC803 cells assessed as necrotic cells at 4 uM measured after 48 hrs by Annexin-V FITC/PI staining based flow cytometry (reference value: 4.74%); assay type: functional
MGC-803 [7] = assay: Induction of apoptosis in human MGC803 cells assessed as viable cells at 8 uM measured after 48 hrs by Annexin-V FITC/PI staining based flow cytometry (reference value: 92.33%); assay type: functional; details: read-out: Activity
MGC-803 [8] = assay: Induction of apoptosis in human MGC803 cells assessed as late apoptotic cells at 8 uM measured after 48 hrs by Annexin-V FITC/PI staining based flow cytometry (reference value: 2.74%); assay type: functional
MGC-803 [9] = assay: Induction of apoptosis in human MGC803 cells assessed as downregulation of Bcl2 expression after 48 hrs by Western blotting analysis; assay type: functional, cell-based; details: dose 2-8 µM; in short: as §1
MGC-803 [10] = assay: Induction of apoptosis in human MGC803 cells assessed as increase in PARP expression after 48 hrs by Western blotting analysis; assay type: functional, cell-based; details: dose 2-8 µM; in short: as §1
[11] = Acute toxicity in C57BL/6 mouse assessed as change in body weight at 2 g/kg, po administered via gavage measured up to 14 days; assay type: organism-based; details: in vivo, 2000 mg/kg, 336 h, time <=14 day
In short: (§2)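 Mice aged 8-10 weeks, 20 females and 20 males, split into two groups: vehicle control (0.5% CMC-Na) or a single oral gavage dose of 2000 mg/kg. Animals were fed and observed normally for 14 days, recording body weight, mortality and behaviour. Heart, liver, spleen, lung and kidney sections were then fixed, embedded and H&E stained.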

[12] = Acute toxicity in C57BL/6 mouse assessed as liver tissue damage at 2 g/kg, po administered via gavage measured up to 14 days by HE staining based assay; assay type: organism-based; details: in vivo, 2000 mg/kg, 336 h, time <=14 day; in short: as §2
[13] = target: T3, Protein deacetylase HDAC6 (Homo sapiens); details: Sf9, dose 100.0 nM, time 40.0 min

Chain of Histone deacetylase 3 (O15379 whole entry): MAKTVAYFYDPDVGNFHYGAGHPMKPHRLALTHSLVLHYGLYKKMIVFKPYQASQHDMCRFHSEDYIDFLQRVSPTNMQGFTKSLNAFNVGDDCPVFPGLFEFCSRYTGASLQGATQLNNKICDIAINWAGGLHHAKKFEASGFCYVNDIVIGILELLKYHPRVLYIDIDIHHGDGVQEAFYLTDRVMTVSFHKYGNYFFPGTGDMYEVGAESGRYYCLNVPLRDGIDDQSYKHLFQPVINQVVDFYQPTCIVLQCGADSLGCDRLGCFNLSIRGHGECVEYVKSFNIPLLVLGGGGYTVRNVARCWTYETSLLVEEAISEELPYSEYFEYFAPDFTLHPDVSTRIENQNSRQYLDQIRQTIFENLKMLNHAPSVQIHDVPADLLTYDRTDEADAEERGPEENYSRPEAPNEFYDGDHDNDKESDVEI
Chain of Histone deacetylase 2 (Q92769 whole entry): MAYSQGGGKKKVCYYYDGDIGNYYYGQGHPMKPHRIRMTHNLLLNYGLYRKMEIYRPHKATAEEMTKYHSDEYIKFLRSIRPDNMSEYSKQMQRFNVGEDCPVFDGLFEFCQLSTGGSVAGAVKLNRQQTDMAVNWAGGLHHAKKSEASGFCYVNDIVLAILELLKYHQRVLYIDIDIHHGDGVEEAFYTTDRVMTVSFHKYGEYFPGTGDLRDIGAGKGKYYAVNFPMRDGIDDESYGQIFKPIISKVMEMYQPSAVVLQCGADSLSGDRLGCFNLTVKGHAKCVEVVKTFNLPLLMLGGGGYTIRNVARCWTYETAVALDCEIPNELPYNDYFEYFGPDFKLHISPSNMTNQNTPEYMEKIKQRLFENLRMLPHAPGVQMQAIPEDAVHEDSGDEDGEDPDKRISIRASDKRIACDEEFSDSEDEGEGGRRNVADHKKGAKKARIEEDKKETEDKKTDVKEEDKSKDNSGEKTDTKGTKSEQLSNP

`Cc1ccc(-c2nc(CNc3ccc(C(=O)NO)cc3)n(-c3ccccc3)n2)s1` showed a pIC50 [1] of 7.51, a pIC50 (MGC-803 [2]) of 5.07 and a pIC50 (Histone deacetylase 2) of 6.65. It also gave a pIC50 (Histone deacetylase 3) of 6.63, a pIC50 (Histone deacetylase 8) of 6.46 and a pKd [3] of 8.15. The inhibition [4] was “Dose-Dependent Effect”, the Activity (MGC-803 [5]) was 2.95% and the Activity (MGC-803 [6]) was 2.21%. The viability at 8 µM (MGC-803 [7]) was 43.6%, the Activity (MGC-803 [8]) was 45.65% and the Activity (MGC-803 [9]) was “Dose-Dependent Effect”. For the same molecule, the Activity (MGC-803 [10]) was “Dose-Dependent Effect”, the Activity [11] was “Non-Toxic” and the Activity [12] was “Non-Toxic”. The inhibition [13] was 79.7%.
